# Reference: ChEMBL document CHEMBL1143905, “Synthesis of barbiturate-based methionine aminopeptidase-1 inhibitors” (Bioorg Med Chem Lett, 2008)
# Experiment: Inhibition of Escherichia coli methionine aminopeptidase 1
# Summary of the method: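 Coupled chromogenic assay at room temperature: 50 mM HEPES pH 7.5, 100 μM CoCl2, 400 μM Met-Pro-pNA substrate, 0.25–4.0 μM MetAP-1 enzyme, 10–25 μM proline aminopeptidase as coupling enzyme, varying inhibitor concentrations. pNA release read at 405 nm. Ki obtained by non-linear regression assuming a competitive steady-state model.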
row,Compound,Ki
1,CN1C(=O)C(=C/C=C/c2ccccc2)C(=O)N(C)C1=O,> 100 µM
2,O=C1NC(=O)C(=Cc2ccc(O)cc2)C(=O)N1,4 µM
3,O=C1NC(=O)C(=Cc2ccc([N+](=O)[O-])cc2)C(=O)N1,105 µM
4,O=C1NC(=O)C(=Cc2ccccc2)C(=O)N1,517 µM
5,O=C1NC(=O)C(=Cc2cccc([N+](=O)[O-])c2)C(=O)N1,29 µM
6,CN1C(=O)C(=Cc2ccc(F)cc2)C(=O)N(C)C1=O,> 100 µM
7,CN1C(=O)C(=Cc2ccc([N+](=O)[O-])cc2)C(=O)N(C)C1=O,> 100 µM
8,CN1C(=O)C(=Cc2ccc(N(C)C)cc2)C(=O)N(C)C1=O,> 100 µM
9,O=C1NC(=S)NC(=O)C1=Cc1ccc(O)cc1,> 100 µM
10,CN1C(=O)C(=Cc2ccc(O)cc2)C(=O)N(C)C1=O,> 100 µM
11,COc1ccc(C=C2C(=O)NC(=O)NC2=O)cc1,25 µM
12,CN1C(=O)C(=C/C=C/c2ccc(N(C)C)cc2)C(=O)N(C)C1=O,> 100 µM
13,CN(C)c1ccc(/C=C/C=C2C(=O)NC(=O)NC2=O)cc1,0.05 µM
14,O=C1NC(=S)NC(=O)C1=Cc1ccccc1,> 100 µM
15,O=C1NC(=S)NC(=O)C1=C/C=C/c1ccccc1,> 100 µM
16,O=C1NC(=O)C(=C/C=C/c2ccccc2)C(=O)N1,12 µM
17,CN(C)c1ccc(/C=C/C=C2C(=O)NC(=S)NC2=O)cc1,17 µM
18,O=C1NC(=O)C(=Cc2ccc(F)cc2)C(=O)N1,89 µM
19,O=C1NC(=S)NC(=O)C1=Cc1ccc(C(=O)O)cc1,> 100 µM
20,CN(C)c1ccc(C=C2C(=O)NC(=S)NC2=O)cc1,> 100 µM
21,COc1ccc(C=C2C(=O)NC(=S)NC2=O)cc1,87 µM
22,O=C1NC(=S)NC(=O)C1=Cc1cccc([N+](=O)[O-])c1,> 100 µM
23,CN(C)c1ccc(C=C2C(=O)NC(=O)NC2=O)cc1,13 µM
24,O=C1NC(=O)C(=Cc2ccc(C(=O)O)cc2)C(=O)N1,335 µM
25,CN1C(=O)C(=Cc2ccc(C(=O)O)cc2)C(=O)N(C)C1=O,> 100 µM
26,CN1C(=O)C(=Cc2ccccc2)C(=O)N(C)C1=O,> 100 µM
27,CN1C(=O)C(=Cc2cccc([N+](=O)[O-])c2)C(=O)N(C)C1=O,> 100 µM
28,O=C1NC(=S)NC(=O)C1=Cc1ccc(F)cc1,> 100 µM
29,O=C1NC(=S)NC(=O)C1=Cc1ccc([N+](=O)[O-])cc1,> 100 µM
30,COc1ccc(C=C2C(=O)N(C)C(=O)N(C)C2=O)cc1,> 100 µM
